One block for each molecule: values may come before it.
How the values were obtained:
Parameters in all cases: dose 50 mg/kg, route oral
Conditions in all cases: in vivo
Rattus norvegicus [1] = assay: Metabolic stability in Sprague-Dawley rat assessed as urinary excretion of allo-hydroxymatairesinol at 50 mg/kg, po after 48 hrs; assay type: ADME, organism-based, Urine
Summary of the method: (§1)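 Five female Sprague-Dawley rats on RM1 diet received a single oral gavage of the lignan preparation in vehicle at 50 mg/kg. Individual 48 h urine was hydrolysed enzymatically, solid-phase extracted at pH 4.0 and measured by negative-ion HPLC-MS/MS MRM against calibration curves in spiked blank rat urine. Background was subtracted. Excretion is excreted molar amount per administered molar amount of that same component, reported as mean ± SD.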

Rattus norvegicus [2] = assay: Metabolic stability in Sprague-Dawley rat assessed as conversion to allo-hydroxymatairesinol level at 50 mg/kg, po after 48 hrs; assay type: ADME, organism-based
Summary of the method: (§2)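 Five female Sprague-Dawley rats were kept on RM1 diet before and during the study. A knotwood-derived lignan preparation was given once by oral gavage in vehicle at 50 mg/kg, and individual urine was collected over 48 h. Urine was enzymatically hydrolysed, solid-phase extracted at pH 4.0 and analysed by negative-mode HPLC-ESI-MS/MS MRM. Pre-dose background was subtracted. Conversion is excreted molar amount per total administered molar amount, reported as mean ± SD.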

Rattus norvegicus [3] = assay: Metabolic stability in Sprague-Dawley rat assessed as urinary excretion of hydroxymatairesinol at 50 mg/kg, po after 48 hrs; assay type: ADME, organism-based, Urine; summary of the method: as §1
Rattus norvegicus [4] = assay: Metabolic stability in Sprague-Dawley rat assessed as conversion to hydroxymatairesinol level at 50 mg/kg, po after 48 hrs; assay type: ADME, organism-based; summary of the method: as §2
Rattus norvegicus [5] = assay: Metabolic stability in Sprague-Dawley rat assessed as urinary excretion of isohydroxymatairesinol at 50 mg/kg, po after 48 hrs; assay type: ADME, organism-based, Urine; summary of the method: as §1
Rattus norvegicus [6] = assay: Metabolic stability in Sprague-Dawley rat assessed as conversion to isohydroxymatairesinol level at 50 mg/kg, po after 48 hrs; assay type: ADME, organism-based; summary of the method: as §2

Activity (Rattus norvegicus [1]): 14.3% | Activity (Rattus norvegicus [2]): 1400 nmol
Structure (SMILES): COc1cc(C[C@H]2C(=O)OC[C@@H]2[C@@H](O)c2ccc(O)c(OC)c2)ccc1O

Activity (Rattus norvegicus [3]): 6% | Activity (Rattus norvegicus [4]): 1100 nmol
Structure (SMILES): COc1cc(C[C@H]2C(=O)OC[C@@H]2[C@H](O)c2ccc(O)c(OC)c2)ccc1O [HYDROXYMATAIRESINOL]

Activity (Rattus norvegicus [5]): 5.9% | Activity (Rattus norvegicus [6]): 39 nmol
Structure (SMILES): COc1cc(C[C@H]2C(=O)O[C@H](c3ccc(O)c(OC)c3)[C@H]2CO)ccc1O [ISOHYDROXYMATAIRESINOL]
